Assay results collected from several papers.
Action: inhibitor
CSNK1A1: Casein kinase I isoform alpha (CSNK1A1, Homo sapiens, UniProt P48729)
HDAC10: Polyamine deacetylase HDAC10 (HDAC10, Homo sapiens, UniProt Q969S8)
PLA2G6: 85/88 kDa calcium-independent phospholipase A2 (PLA2G6, Homo sapiens, UniProt O60733)
HDAC7: Histone deacetylase 7 (HDAC7, Homo sapiens, UniProt Q8WUI4)
SLC22A12: Solute carrier family 22 member 12 (SLC22A12, Homo sapiens, UniProt Q96S37)

With Fc1ccc(-c2nn3cc(C(F)(F)F)ccc3c2-c2ccncc2)cc1 the IC50 was over 15 µM (CSNK1A1; enzyme activity; ADP detection).
For CN(CCCCCCNC(=O)COc1ccc(C2CCC(=O)NC2=O)cc1)Cc1cn(Cc2ccc(C(=O)NO)cc2)c2ccccc12 (stereo not shown), the IC50 was 0.012 µM (HDAC10; enzyme activity; fluorescence).
With c1ccc(-c2[nH]ccc2-c2ccnc3ccccc23)nc1 the IC50 was over 30 µM (CSNK1A1; enzyme activity; ADP detection).
For O=C(CCCCc1ccc(CO)cc1)C(F)(F)C(F)(F)F, the IC50 was 0.63 µM (PLA2G6; enzyme activity).
With O=C(COc1ccc(C2CCC(=O)NC2=O)cc1)NCCCCCCN1CCc2c(c3ccccc3n2Cc2ccc(C(=O)NO)cc2)C1 (stereo not shown) the IC50 was 0.023 µM (HDAC10; enzyme activity; fluorescence).
COc1ccc(N(Cc2csc(-c3ccccc3)n2)C(=O)CCCCCC(=O)NO)cc1 has an IC50 of over 10 µM (HDAC7; enzyme activity).
O=C(NS(=O)(=O)c1ccccc1)c1cc2ccccc2n1Cc1ccc(Br)c2ccccc12 has an IC50 of 12 µM (SLC22A12; transporter uptake; radiometric).
With COc1ccn2nc(-c3ccc(F)cc3)c(-c3ccncc3)c2c1 the IC50 was 2.1 µM (CSNK1A1; enzyme activity; ADP detection).
CC(C)C1=CC2=CC(=O)[C@H]3C(C)(C)CCC[C@]3(C)C2=C(O)C1=O (racemic) gave an IC50 of 0.12 µM (Farnesyl pyrophosphate synthase (FDPS, Homo sapiens, UniProt P14324); enzyme activity).
O=C(NO)c1ccc(Cn2cnc3c(Nc4ccc(Cl)cc4)ncnc32)cc1 has an IC50 of 0.048 µM (HDAC7; enzyme activity).
For O=C(O)/C=C/c1nccc2c3ccccc3n(Cc3ccc(Br)c4ccccc34)c12, the IC50 was 3.02 µM (SLC22A12; transporter uptake; radiometric).
c1coc(-c2n[nH]cc2-c2ccnc3ccccc23)c1 has an IC50 of 3.4 µM (CSNK1A1; enzyme activity; ADP detection).
For CCc1oc2cc(F)ccc2c1C(=O)c1cc(Br)c(O)c(Br)c1, the IC50 was 0.018 µM (SLC22A12; transporter uptake; radiometric; oocytes).
c1ccc(-c2occc2-c2ccnc3ccccc23)nc1 has an IC50 of over 30 µM (CSNK1A1; enzyme activity; ADP detection).
The IC50 of O=C(O)CCCCCCCC(=O)C(F)(F)F is reported as 352 µM (PLA2G6; enzyme activity).
Fc1ccc(-c2nc3cc(C4CC4)ccn3c2-c2ccncc2)cc1 gave an IC50 of 0.91 µM (CSNK1A1; enzyme activity; ADP detection).
O=C(NS(=O)(=O)c1ccccc1)c1cc2ccccc2n1Cc1ccc(C2CC2)c2ccccc12 has an IC50 of 4.09 µM (SLC22A12; transporter uptake; radiometric).
N#Cc1ccn2nc(-c3ccc(F)cc3)c(-c3ccncc3)c2c1 gave an IC50 of 0.73 µM (CSNK1A1; enzyme activity; ADP detection).
c1ccc(Cc2[nH]nc(-c3ccccn3)c2-c2ccnc3ccccc23)cc1 has an IC50 of 3.5 µM (CSNK1A1; enzyme activity; ADP detection).
